Target: MMP-9 (Homo sapiens, UniProt P14780)
Experiment: In-vitro MMP-9 cleavage assay of synthetic OPN-peptides
Type: biochemical
Settings: active MMP-9, 20:1 (w/w), 37 °C, 24 h; MS/MS identification of fragments
How it was run: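 Synthetic N-acetylated, C-amidated mouse OPN peptides, each spanning a candidate cleavage site mid-sequence, incubated with active MMP-9 at 20:1 (w/w) in 1× zymogram developing buffer, 37 °C, 24 h. Controls lacked enzyme or peptide. Reactions C18-desalted, then LC-MS/MS (5–45% acetonitrile over 20 min; MS resolution 70 000, MS2 17 500). Fragments compared against both controls.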

MMP-9, sequence (P14780 107-707 limits assumed, species assumed): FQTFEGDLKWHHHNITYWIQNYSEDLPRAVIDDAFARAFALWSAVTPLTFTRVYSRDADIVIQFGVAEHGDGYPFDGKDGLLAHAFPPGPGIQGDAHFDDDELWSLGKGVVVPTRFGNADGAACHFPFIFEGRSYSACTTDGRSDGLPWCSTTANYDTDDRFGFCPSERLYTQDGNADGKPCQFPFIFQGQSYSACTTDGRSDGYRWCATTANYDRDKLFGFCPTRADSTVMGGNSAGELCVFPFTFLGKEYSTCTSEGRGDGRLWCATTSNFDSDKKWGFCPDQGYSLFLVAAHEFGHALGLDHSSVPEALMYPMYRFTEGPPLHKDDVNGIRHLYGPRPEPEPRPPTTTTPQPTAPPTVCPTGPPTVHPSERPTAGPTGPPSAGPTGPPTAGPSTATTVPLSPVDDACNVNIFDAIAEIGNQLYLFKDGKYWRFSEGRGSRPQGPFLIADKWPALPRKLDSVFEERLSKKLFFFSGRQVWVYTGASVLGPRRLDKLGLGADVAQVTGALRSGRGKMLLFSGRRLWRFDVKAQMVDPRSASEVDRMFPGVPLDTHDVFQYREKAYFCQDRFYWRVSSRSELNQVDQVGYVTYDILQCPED

| MMP-9 cleavage site(s) found in the synthetic peptide | Substance |
| --- | --- |
| GL (position 151–152) | Ac-NGRGDSLAYGLRSKSRSFQV-NH2 [GL fragment] |
| AQ and LL; position 193-194 and 195-196 | Ac-SLDVIPVAQLLSMPSDQDNN-NH2 [LL fragment] |

From PMC4764993 (Canadian journal of physiology and pharmacology, 2015)
